Data reported in ChEMBL document CHEMBL4699542, “Design and synthesis of novel methoxypyridine-derived gamma-secretase modulators” (Bioorg Med Chem, 2020).
Calls of active or inactive are those of the source. The rule behind the calls is not given here.

Tests used:
[1] = Ratio of drug level in brain to plasma of transgenic J20 mouse overexpressing human APP at 25 mg/kg, po administered via gavage for 3 consecutive days and measured after 4 hrs post last dose on day 3 by HPLC-MS/MS analysis; format: ADME, organism-based; conditions: 72 h, time 3 day
Method in brief: (§1)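 Female J20 mice, 5–6 months old (n=5/dose), dosed by oral gavage once daily for 3 days in 5% NMP/95% PEG300 vehicle. Sacrificed 4 h after the day-3 dose. Plasma and brain drug levels measured by LC-MS/MS (LLOQ 1 ng/mL plasma, 5 ng/g brain). Ratio = brain level/plasma level.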

[2] = AUC infinity in CD-1 mouse at 1 mg/kg, iv administered as single dose measured up to 24 hrs; format: ADME, organism-based; parameters: route intravenous, dose 1 mg/kg, time <=24; conditions: in vivo
Method in brief: (§2)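 Male CD-1 mice, 6–8 weeks old, single dose by tail vein (1 mg/kg, 3% NMP/45% PEG300/12% ethanol/40% water) or oral gavage (5 mg/kg, 5% NMP/95% PEG300). Retro-orbital plasma sampled 0.083 (iv only) to 24 h, n=3/timepoint, and analysed by HPLC/MS/MS. Non-compartmental analysis. Half-life taken from the terminal phase using ≥3 non-zero points after Tmax.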

[3] = Volume of distribution at steady state in CD-1 mouse at 1 mg/kg, iv administered as single dose measured up to 24 hrs; format: ADME, organism-based; conditions: in vivo
Method in brief: (§3)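 Male CD-1 mice, 6–8 weeks old, single tail-vein dose in 3% NMP/45% PEG300/12% ethanol/40% sterile water. Retro-orbital plasma (K3EDTA) taken at 0.083, 0.25, 0.5, 1, 2, 4, 8 and 24 h, n=3/timepoint, analysed by HPLC/MS/MS. Non-compartmental analysis (Model 201, uniform weighting); Tmax read directly from the data.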

[4] = In vivo modulation of gamma secretase in transgenic J20 mouse overexpressing human APP assessed as reduction in plasma amyloid beta38 level at 100 mg/kg, po administered via gavage for 3 consecutive days and measured after 4 hrs post last dose on day 3 by meso scale discovery relative to control; format: functional; parameters: scale not given: the % may be the effect or the level left; conditions: time 3 day
Method in brief: (§4)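 Female J20 mice, 5–6 months old (n=5/dose), dosed orally at 25, 50 or 100 mg/kg or with vehicle (5% NMP/95% PEG300) for 3 consecutive days. Plasma was taken 4 h after the final dose. Aβ38/40/42 measured by Meso Scale multiplex immunoassay, with % reduction relative to vehicle. Mean ± SEM, ANOVA.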

[5] = Apparent permeability from apical to basolateral membrane in MDCK-MDR1 cells; format: ADME, cell-based, Canis lupus familiaris; conditions: dog
Method in brief: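 Apical-to-basolateral apparent permeability (×10⁻⁶ cm/s) measured across MDR1-MDCK cell monolayers.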

[6] = Ratio of drug level in brain to plasma of transgenic J20 mouse overexpressing human APP at 50 mg/kg, po administered via gavage for 3 consecutive days and measured after 4 hrs post last dose on day 3 by HPLC-MS/MS analysis; format: ADME, organism-based; conditions: 72 h, time 3 day; method in brief: as §1
[7] = Cmax in CD-1 mouse at 5 mg/kg, po administered as single dose measured up to 24 hrs; format: ADME, organism-based; parameters: route oral, dose 5 mg/kg, time <=24; conditions: in vivo; method in brief: as §2
Gamma-secretase [8] = assay: Modulation of gamma secretase in human SH-SY5Y cells overexpressing wild type APP751 assessed as inhibition of amyloid beta (35 to 42 residues) formation incubated for overnight by ELISA; format: cell-based
Method in brief: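 SHSY5Y-APP751 cells plated at 75K/well and incubated overnight at 37 °C, then treated 24 h over 10 concentrations ([…]–10 μM, 1:3.16 steps, in duplicate). Medium Aβ42 measured by sandwich ELISA (Aβ35–42 capture, AP-conjugated Aβ1–12 detection, CDP-Star luminescence) against an Aβ42 standard curve.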

[9] = Tmax in CD-1 mouse at 1 mg/kg, iv administered as single dose measured up to 24 hrs; format: ADME, organism-based; conditions: in vivo; method in brief: as §3
[10] = Ratio of drug concentration in CD-1 mouse brain to plasma at 5 mg/kg, po measured after 1 hr; format: ADME, organism-based
Method in brief: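 Male CD-1 mice dosed once iv (1 mg/kg) or by oral gavage (5 mg/kg). Brain and plasma collected 1 h post dose (n=3/timepoint). Drug levels by HPLC/MS/MS; brain/plasma ratio calculated from these levels.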

[11] = molecular target: Gamma-secretase (Homo sapiens) (UniProt Q96BI3+Q9NZ42+Q8WW43+P49768+Q92542+P49810); assay: Modulation of gamma secretase in human SH-SY5Y cells overexpressing wild type APP751 assessed as effect on total amyloid beta level by meso scale discovery; format: cell-based
Method in brief: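 SHSY5Y cells stably overexpressing wild-type human APP751 treated with the compound over a concentration range. Aβ38, Aβ40, Aβ42 and total Aβ in the medium measured by MSD triplex immunoassay (4G8 detection, 2 h at room temperature). Concentrations back-fitted from standard curves.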

[12] = Ratio of drug level in brain to plasma of transgenic J20 mouse overexpressing human APP at 100 mg/kg, po administered via gavage for 3 consecutive days and measured after 4 hrs post last dose on day 3 by HPLC-MS/MS analysis; format: ADME, organism-based; conditions: 72 h, time 3 day; method in brief: as §1
[13] = Tmax in CD-1 mouse at 5 mg/kg, po administered as single dose measured up to 24 hrs; format: ADME, organism-based; conditions: in vivo
Method in brief: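 Male CD-1 mice, 6–8 weeks old, single oral gavage dose in 5% NMP/95% PEG300. Plasma (K3EDTA, retro-orbital, under isoflurane) taken at 0.25, 0.5, 1, 2, 4, 8 and 24 h, n=3/timepoint, analysed by HPLC/MS/MS. Non-compartmental extravascular analysis (Model 200); Tmax taken directly from the data.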

[14] = In vivo modulation of gamma secretase in transgenic J20 mouse overexpressing human APP assessed as reduction in plasma amyloid beta42 level at 25 mg/kg, po administered via gavage for 3 consecutive days and measured after 4 hrs post last dose on day 3 by meso scale discovery relative to control; format: functional; parameters: scale not given: the % may be the effect or the level left; conditions: time 3 day; method in brief: as §4
[15] = Ratio of drug concentration in CD-1 mouse brain to plasma at 0.4 mg/kg, iv measured after 1 hr; format: ADME, organism-based
[16] = Drug level in brain of transgenic J20 mouse overexpressing human APP at 50 mg/kg, po administered via gavage for 3 consecutive days and measured after 4 hrs post last dose on day 3 by HPLC-MS/MS analysis; format: ADME, organism-based; conditions: time 3 day, read-out: Ct
Method in brief: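 Female J20 mice, 5–6 months old, given 25, 50 or 100 mg/kg orally (5% NMP/95% PEG300) daily for 3 days, n=5/dose. Plasma and brain taken 4 h after the final dose and analysed by LC-MS/MS. LLOQ was 1 ng/mL in plasma and 5 ng/g in brain.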

[17] = Metabolic stability in human liver microsomes assessed as parent compound remaining at 1 uM incubated for 30 mins; format: ADME, Microsome; conditions: microsomes, 0.5 h, 1 µM
Method in brief: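 Test compound at 1 μM incubated 30 min with human, rat or mouse liver microsomes (1 mg/mL); parent remaining expressed as %.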

[18] = In vivo modulation of gamma secretase in transgenic J20 mouse overexpressing human APP assessed as reduction in plasma amyloid beta40 level at 25 mg/kg, po administered via gavage for 3 consecutive days and measured after 4 hrs post last dose on day 3 by meso scale discovery relative to control; format: functional; parameters: scale not given: the % may be the effect or the level left; conditions: time 3 day; method in brief: as §4
Cytochrome P450 2C9 = Cytochrome P450 2C9 (Homo sapiens, UniProt P11712); assay: Inhibition of recombinant CYP2C9 (unknown origin) by fluorescence-based assay; format: ADME
Cytochrome P450 2C9, sequence (P11712 whole entry, canonical isoform): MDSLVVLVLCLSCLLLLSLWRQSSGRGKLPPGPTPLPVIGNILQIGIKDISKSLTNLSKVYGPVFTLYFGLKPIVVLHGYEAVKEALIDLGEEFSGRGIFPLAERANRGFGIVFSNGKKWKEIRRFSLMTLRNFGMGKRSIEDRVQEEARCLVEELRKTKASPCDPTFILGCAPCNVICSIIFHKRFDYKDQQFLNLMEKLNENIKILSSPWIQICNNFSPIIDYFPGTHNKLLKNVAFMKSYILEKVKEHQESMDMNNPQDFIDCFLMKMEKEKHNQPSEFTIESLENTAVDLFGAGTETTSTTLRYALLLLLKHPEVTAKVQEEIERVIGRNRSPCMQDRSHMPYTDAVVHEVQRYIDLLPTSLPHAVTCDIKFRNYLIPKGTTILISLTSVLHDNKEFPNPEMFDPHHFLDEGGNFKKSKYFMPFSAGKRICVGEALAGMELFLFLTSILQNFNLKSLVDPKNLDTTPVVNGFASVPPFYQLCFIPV
Method in brief: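 Recombinant CYP isoforms (five tested) screened for inhibition in fluorescence-based assays; IC50 in μM.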

Gamma-secretase [19] = assay: Modulation of gamma secretase in human SH-SY5Y cells overexpressing wild type APP751 assessed as effect on amyloid beta38 level by meso scale discovery; format: cell-based

SMILES | BPR [1] | AUC [2] [ng·h/mL] | Vdss [3] [L/kg] | Activity [4] [%] | Papp [5] | BPR [6] | Cmax [7] [ng/mL] | IC50 (Gamma-secretase [8]) [nM] | Tmax [9] [min] | BPR [10] | Activity [11] | BPR [12] | Tmax [13] [min] | Activity [14] [%] | BPR [15] | concentration at 72 h [16] [ng/g] | Stabilty [17] [%] | Activity [18] [%] | IC50 (Cytochrome P450 2C9) [nM] | EC50 (Gamma-secretase [19]) [nM]
COc1nc(-c2csc(Nc3c4c(nn3CCF)CCCC4)n2)ccc1-n1cnc(C)c1 | 0.53 | 288 | 2.826 | 45 | 32.6 10^-6 cm/s | 0.42 | 167 | 47 | 4.98 | 0.68 | inactive | 0.57 | 60 | 18 | 0.81 | 282 | 100 | 11 | 6800 | 187
CCn1nc2c(c1Nc1nc(-c3ccc(-n4cnc(C)c4)c(OC)n3)cs1)CCC2 | 0.37 | 383 | 2.234 | 50 | 29.6 10^-6 cm/s | 0.38 | 377 | 33 | 4.98 | 0.4 | inactive | 0.46 | 15 | 29 | 0.37 | 83 | 51 | 19 | > 100000 | 202
